The sample as a whole holds a higher share of hits than the screen did.
A1 apoptosis 2: blocks A1, raising caspase activity. MEF A1-2A-BIM cells, caspase-Glo luminescence, 3 h; percent of clofoctol response, DMSO zero. caspase activation, % (concentration not given with the values). 24,000 tested, under 10 active; in the data active = caspase activation above about 5.9%
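Material: mouse embryonic fibroblasts co-expressing A1 and BIM (A1-2A-BIM), primed for A1 dependence / Quantity: 2500 cells/well / Buffer or medium: RPMI-1640 growth medium with 10% FBS / Doses: 50 nL compound per well, pinned / Schedule: 3 h compound exposure at 37 °C / Signal: Caspase-Glo luminescence (DEVD substrate) / Measure: Caspase-3/7 activation, seen as rise in luminescence signal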
INS-1E rescue: INS-1E beta cell protection from cytokine death. INS-1E cytokine-induced death, ATP luminescence, 48 h; normalised: neutral wells 0, positive control 100. protection from cytokine-induced ATP loss, % at 10 µM. 0.1% of 20,000 active;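 active = mean replicate protection from cytokine-induced ATP loss at least 50% and at least 75% of replicates each reaching 50%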
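Assay system: INS-1E rat cells / Quantity: 8000 cells per well / Medium: RPMI without phenol red, 5% FBS / Probe or stimulus: three-cytokine cocktail (IFN-γ, TNF-α, IL-1β) / Dosing: one compound concentration, pin transfer / Timing: 48 h co-treatment, 10 min post-lysis read / Technique: CellTiter-Glo luminescence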
T cruzi HTS: blocks T. cruzi growth inside host cells. intracellular Trypanosoma cruzi in host cells, plate reader. activity score (inhibition), % at 5.01 µM. 4.9% of 22,000 active. AID 651903; in the data active = activity score above about 55%;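 note: parasites and compound incubated about four days before reading; 0% = median of neutral control wells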
Active calls of the source: *; · = no result shown.

SMILES	A1 apoptosis 2	INS-1E rescue	T cruzi HTS
O=C(N/N=C/c1ccccc1C(=O)O)c1ccccc1O	-13.0	-21.3	-15.1
Cc1ccc(S(=O)(=O)N(C)C[C@H]2OCCCC[C@@H](C)Oc3ccc(NC(=O)Nc4ccc(C(F)(F)F)cc4)cc3C(=O)N([C@H](C)CO)C[C@@H]2C)cc1	·	-61.5	64.1*
C[C@H]1CN([C@@H](C)CO)C(=O)Cc2cc(NC(=O)Cc3cn(C)c4ccccc34)ccc2O[C@H]1CN(C)Cc1ccc(-c2ccccc2)cc1	-0.8	-38.1	42.9
O=C(CCCCCCC(=O)Nc1ccccc1O)N/N=C/c1ccncc1Br	0.9	1.6	6.0
C[C@@H]1CN([C@H](C)CO)C(=O)Cc2cc(NS(=O)(=O)c3ccccc3)ccc2O[C@@H]1CN(C)Cc1ccc(Oc2ccccc2)cc1	-1.5	-23.5	71.0*
COC(=O)CCCCCCC(=O)N/N=C/c1ccccc1C(=O)O	·	7.0	-22.0
CC(C)Nc1cccnc1N1CCN(C(=O)c2cc3cc(O)ccc3[nH]2)CC1	0.9	·	·
C[C@@H]1CN([C@H](C)CO)C(=O)Cc2cc(NS(=O)(=O)c3ccc(Cl)cc3)ccc2O[C@@H]1CN(C)S(=O)(=O)c1ccccc1	-0.6	-0.3	59.1*
O=C(N/N=C/c1cccc(O)c1)c1ccccn1	-10.3	-8.8	-5.5
COc1ccc(NC(=O)Nc2cccc3c2O[C@H](CN(C)C(=O)Nc2ccc(C(F)(F)F)cc2)[C@H](C)CN([C@H](C)CO)C3=O)cc1	-0.5	2.7	1.3
O=C(c1ccccc1)c1ccc(N2CCOCC2)cc1O	-6.8	·	·
C[C@@H]1CN([C@@H](C)CO)C(=O)c2cccc(NC(=O)Nc3ccc4c(c3)OCO4)c2O[C@H]1CN(C)Cc1ccc(C(=O)Nc2ccccc2N)cc1	1.3	-1.1	67.5*
COc1ccc(S(=O)(=O)N(C)C[C@@H]2OCCCC[C@@H](C)Oc3ccc(NC(=O)Nc4ccc(C(F)(F)F)cc4)cc3C(=O)N([C@H](C)CO)C[C@@H]2C)cc1	·	-10.8	64.6*
C[C@@H]1CN([C@@H](C)CO)C(=O)c2cccc(NC(=O)CCCCCC(=O)Nc3ccccc3N)c2O[C@@H]1CN(C)S(=O)(=O)c1ccc(Cl)cc1	0.5	-17.6	56.5*
COc1cc(/C=N/NC(=O)CCCCCCC(=O)Nc2ccccc2O)c([N+](=O)[O-])cc1OC	-0.9	5.9	-3.8
COC(=O)CCCCCCC(=O)N/N=C/[C@H](O)[C@@H](O)[C@H](O[C@@H]1O[C@H](CO)[C@H](O)[C@H](O)[C@H]1O)[C@H](O)CO	1.0	2.9	-6.8
CC1(C)COC(CCC/C=N/NC(=O)CCCCC(=O)NO)OC1	0.7	9.2	-12.4
C[C@@H]1CN([C@H](C)CO)C(=O)c2cc(NC(=O)Nc3ccc4c(c3)OCO4)ccc2O[C@H]1CN(C)Cc1ccc(Oc2ccccc2)cc1	·	·	-5.6
O=C(CCCCCCC(=O)Nc1ccccc1O)N/N=C/c1ccc(Br)cc1	·	-2.8	4.9
CC1(C)[C@H]2CC=C(/C=N\NC(=O)CCCCCCC(=O)O)[C@@H]1C2	1.3	6.5	-9.0
COc1ccc(S(=O)(=O)Nc2ccc3c(c2)CC(=O)N([C@@H](C)CO)C[C@H](C)[C@@H](CN(C)Cc2ccc(C(F)(F)F)cc2)O3)cc1	-0.2	-13.3	83.3*
C[C@@H]1CN([C@@H](C)CO)C(=O)c2cccc(NC(=O)c3nc4ccccc4s3)c2O[C@H]1CN(C)CC1CCCCC1	-0.9	-60.5	44.0
C[C@@H]1CN([C@H](C)CO)C(=O)Cc2cc(NS(=O)(=O)c3ccc(Cl)cc3)ccc2O[C@@H]1CN(C)Cc1ccc(Oc2ccccc2)cc1	·	-27.2	61.5*
C[C@@H]1CN([C@@H](C)CO)C(=O)c2cccc(NC(=O)C3CC3)c2O[C@H]1CN(C)Cc1ccc(Oc2ccccc2)cc1	-1.4	-68.4	63.1*
Cc1ccc(S(=O)(=O)Nc2ccc3c(c2)CC(=O)N([C@H](C)CO)C[C@@H](C)[C@@H](CN(C)S(=O)(=O)c2ccc(C)cc2)O3)cc1	·	-7.4	78.3*

Source: PubChem BioAssay (Broad Institute)
